In publication PMC9076119 (RSC Advances, 2019):
Where two headings read alike, the source gives them in different places.

Columns and labels:
P. falciparum strain 3D7 = assay: P. falciparum growth inhibition assay; assay type: cell-based, Plasmodium falciparum
Outline: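 3D7 parasites kept in human erythrocytes (4% hematocrit) in RPMI with 0.5% albumax and synchronized by repeated sorbitol treatment. Assay wells used complete medium, 2% hematocrit and parasitemia ≤1%. Test compound (0–100 μM final) was added to 8–10 h rings, with a DMSO solvent control. Growth ran 52 h, then SYBR green DNA fluorescence was read. Triplicate wells; experiment repeated twice.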

3D7 Plasmodium parasites = assay: Effect on parasite morphology and development; assay type: cell-based, Plasmodium falciparum; conditions: at their IC50 value concentration, ring stage (8–10 h) 3D7 parasites treated
Outline: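 Sorbitol-synchronised P. falciparum 3D7 cultured in human erythrocytes (4% hematocrit) in RPMI with 0.5% albumax. Ring-stage (8–10 h) parasites treated with test compound, E-64 or solvent alone as control. Light microscopy of parasitized RBCs at several time points after treatment, following progression from ring to trophozoite to schizont to merozoites and reinvasion of fresh RBCs as new rings.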

[1] = Plasmodium falciparum, 3D7, read-out: Inhibition of P. falciparum EC50, 3D7 culture, ring stage 8–10 h, 52 h growth, SYBR green

Work on Cc1ccccc1-n1cc(COc2ccnc3cc(Cl)ccc23)nn1 [Compound T9, 7-Chloro-4-{[1-(2-methylphenyl)-1H-1,2,3-triazol-4-yl]methoxy} quinoline] yielded an EC50 (P. falciparum strain 3D7; [1]) of 147 µM.
Work on Clc1ccc2c(OCc3cn(-c4ccccc4)nn3)ccnc2c1 [Compound T10, 7-Chloro-4-[(1-phenyl-1H-1,2,3-triazol-4-yl)methoxy] quinoline] yielded an EC50 (P. falciparum strain 3D7; [1]) of ~57.6 µM.
Compound Fc1ccccc1-n1cc(COc2ccnc3cc(Cl)ccc23)nn1 [Compound T5, 7-Chloro-4-{[1-(2-fluorophenyl)-1H-1,2,3-triazol-4-yl]methoxy} quinoline] has an EC50 (P. falciparum strain 3D7; [1]) of 49.5 µM and an EC50 (P. falciparum strain 3D7; read-out: Inhibition of P. falciparum EC50, 3D7 culture, ring stage 8–10 h, 52 h growth, SYBR green) of 66.6 µM.
FC(F)(F)c1cccc(-n2cc(COc3ccnc4cc(Cl)ccc34)nn2)c1 [Compound T1, 7-Chloro-4-({1-[3-(trifluoromethyl)phenyl]-1H-1,2,3-triazol-4yl}methoxy) quinoline] was tested, and the EC50 (P. falciparum strain 3D7; [1]) was 49.5 µM.
Fc1ccc(-n2cc(COc3ccnc4cc(Cl)ccc34)nn2)cc1 [Compound T6, 7-Chloro-4-{[1-(4-fluorophenyl)-1H-1,2,3-triazol-4-yl]methoxy} quinoline] gave an EC50 (P. falciparum strain 3D7; [1]) of ~57.9 µM.
In the case of Fc1ccc(-n2cc(COc3ccnc4cc(Cl)ccc34)nn2)cc1F [Compound T4, 7-Chloro-4-{[1-(3,4-difluorophenyl)-1H-1,2,3-triazol-4-yl]methoxy} quinoline], the EC50 (P. falciparum strain 3D7; [1]) is reported as 21.9 µM and the New ring formation (3D7 Plasmodium parasites) is reported as “few new rings”.
COc1ccc(-n2cc(COc3ccnc4cc(Cl)ccc34)nn2)cc1 [Compound T8, 7-Chloro-4-{[1-(4-methoxyphenyl)-1H-1,2,3-triazol-4-yl]methoxy} quinoline] showed an EC50 (P. falciparum strain 3D7; [1]) of 51.7 µM.
For O=[N+]([O-])c1ccc(-n2cc(COc3ccnc4cc(Cl)ccc34)nn2)cc1 [Compound T7, 7-Chloro-4-{[1-(4-nitrophenyl)-1H-1,2,3-triazol-4-yl]methoxy} quinoline], the EC50 (P. falciparum strain 3D7; [1]) was 49.9 µM and the New ring formation (3D7 Plasmodium parasites) was “few new rings”.
